Laboratory results: ChEMBL document CHEMBL1153027, “Synthesis of quinolinyl and isoquinolinyl phenyl ketones as novel agonists for the cannabinoid CB2 receptor” (Bioorg Med Chem, 2009)
pEC50: −log10 of the molar value.

Assays:
[1] = biological target: Cannabinoid receptor 1 (Rattus norvegicus) (UniProt P20272); assay: Agonist activity at rat cerebellar membrane CB1 receptor at 10 uM by [35]GTPgammaS binding assay relative to basal level; format: functional
Outline: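 Rat cerebellar membranes (CB1) used to screen for CB1 agonism and antagonism, per a previously described method. [35S]GTPγS binding with compounds at 10 µM. Results given as % basal; mean ± SEM of at least three duplicate experiments.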

Cannabinoid receptor 2 [2] = biological target: T1, Cannabinoid receptor 2 (Homo sapiens, UniProt P34972); assay: Agonist activity at human CB2 receptor expressed in CHO cells by [35]GTPgammaS binding assay; format: functional, cell-based
Outline: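 hCB2 stably expressed in CHO cells; [35S]GTPγS binding stimulated by agonist, procedure of Savinainen et al. Full concentration–response curves were run only for compounds giving over 50% relative activity at 10 µM. EC50 and Emax were obtained by nonlinear regression fitted to a sigmoidal concentration–response equation.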

Cannabinoid receptor 2 [3] = biological target: T1, Cannabinoid receptor 2; assay: Agonist activity at human CB2 receptor expressed in CHO cells at 10 uM by [35]GTPgammaS binding assay relative to HU210; format: functional, cell-based
Outline: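 Human CB2 stably expressed in CHO cells; agonist-stimulated binding of the nonhydrolyzable GTP analogue [35S]GTPγS, run as described by Savinainen et al. Single test concentration 10 µM. Response expressed as percentage of the full CB1/CB2 agonist HU-210. Mean ± SEM of at least three experiments performed in duplicate.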

T1 sequence (P34972 whole entry): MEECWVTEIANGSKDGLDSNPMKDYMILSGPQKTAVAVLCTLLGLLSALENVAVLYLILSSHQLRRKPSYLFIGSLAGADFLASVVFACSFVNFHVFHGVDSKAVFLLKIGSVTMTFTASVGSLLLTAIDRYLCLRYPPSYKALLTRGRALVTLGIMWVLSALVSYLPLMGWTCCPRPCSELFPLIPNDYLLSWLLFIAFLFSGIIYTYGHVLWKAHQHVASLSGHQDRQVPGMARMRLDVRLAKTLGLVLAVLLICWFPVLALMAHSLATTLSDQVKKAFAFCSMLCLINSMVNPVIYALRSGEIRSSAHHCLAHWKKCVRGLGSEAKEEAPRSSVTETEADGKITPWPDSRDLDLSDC
Sequence of Cannabinoid receptor 1 (Rattus norvegicus) (P20272 whole entry): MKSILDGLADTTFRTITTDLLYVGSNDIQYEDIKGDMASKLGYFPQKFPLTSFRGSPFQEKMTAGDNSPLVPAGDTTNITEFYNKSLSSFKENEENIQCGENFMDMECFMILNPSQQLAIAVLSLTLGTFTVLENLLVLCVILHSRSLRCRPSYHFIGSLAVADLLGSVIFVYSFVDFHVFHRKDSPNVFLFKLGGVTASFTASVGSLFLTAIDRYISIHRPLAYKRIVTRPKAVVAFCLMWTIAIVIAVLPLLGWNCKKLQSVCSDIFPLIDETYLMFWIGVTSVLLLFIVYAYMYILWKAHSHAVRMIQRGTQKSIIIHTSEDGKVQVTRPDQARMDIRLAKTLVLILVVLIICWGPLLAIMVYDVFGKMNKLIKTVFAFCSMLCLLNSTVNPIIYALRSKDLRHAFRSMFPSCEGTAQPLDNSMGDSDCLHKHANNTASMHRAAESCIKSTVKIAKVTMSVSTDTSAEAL

Compound	Activity [1] [%]	pEC50 (Cannabinoid receptor 2 [2])	Emax (Cannabinoid receptor 2 [3]) [%]
COc1ccc(C(=O)c2nccc3ccccc23)cc1	85	–	–
CN(C)c1ccccc1C(=O)c1ccc2ccccc2n1	101	6.10	91
O=C(c1cccc(C(F)(F)F)c1)c1nccc2ccccc12	106	–	–
CCOc1ccc(C(=O)c2ccc3ccccc3n2)cc1	100	–	–
O=C(c1ccc(F)cc1)c1ccc2ccccc2n1	99	–	–
CC(C)Oc1ccc(C(=O)c2ccc3ccccc3n2)cc1	102	–	–
COc1ccc(C(=O)c2ccc3ccccc3n2)cc1	108	–	–
O=C(c1ccc2ccccc2n1)c1ccccc1C(F)(F)F	102	5.70	87
O=C(c1ccc(Cl)c(Cl)c1)c1ccc2ccccc2n1	100	–	–
O=C(c1cc(C(F)(F)F)cc(C(F)(F)F)c1)c1nccc2ccccc12	101	–	–
O=C(c1ccc(C(F)(F)F)cc1)c1ccc2ccccc2n1	105	–	–
CN(C)c1ccc(C(=O)c2nccc3ccccc23)cc1	99	5.60	68
O=C(c1cccc(C(F)(F)F)c1)c1ccc2ccccc2n1	102	5.30	42
COc1cccc(C(=O)c2nccc3ccccc23)c1	112	–	–
COc1cccc(C(=O)c2ccc3ccccc3n2)c1	102	5.70	54
O=C(c1ccccc1)c1nccc2ccccc12	102	–	–
COc1ccccc1C(=O)c1ccc2ccccc2n1	106	5.60	53
O=C(c1ccccc1C(F)(F)F)c1nccc2ccccc12	112	6.30	72
O=C(c1cc(C(F)(F)F)cc(C(F)(F)F)c1)c1ccc2ccccc2n1	108	–	–
O=C(c1ccc(C(F)(F)F)cc1)c1nccc2ccccc12	95	5.50	57
O=C(c1ccc(Cl)c(Cl)c1)c1nccc2ccccc12	111	–	–
O=C(c1cccc(F)c1)c1nccc2ccccc12	99	–	–
CCCOc1ccc(C(=O)c2ccc3ccccc3n2)cc1	108	–	–
CN(C)c1ccc(C(=O)c2ccc3ccccc3n2)cc1	101	5.20	62
CN(C)c1ccccc1C(=O)c1nccc2ccccc12	116	6.20	95
O=C(c1ccc(F)cc1)c1nccc2ccccc12	104	–	–
O=C(c1ccc(Cl)cc1)c1nccc2ccccc12	101	–	–
O=C(c1ccc(Cl)cc1)c1ccc2ccccc2n1	101	5.40	63
O=C(c1cccc(F)c1)c1ccc2ccccc2n1	106	–	–
O=C(c1ccccc1)c1ccc2ccccc2n1	103	5.10	52
